{"source": "ChEMBL document CHEMBL1151472", "about": "“In vitro interactions between tacrolimus and azoles against Candida albicans determined by different methods” (2008)", "type_in_all_cases": "functional", "key": {"Candida albicans [1]": {"test_system": "Candida albicans", "experiment": "Antimicrobial activity against azole-resistant Candida albicans isolate CA10 assessed as growth at 0.25 ug/ml cotreated with 0.002 ug/ml calcineurin signaling inhibitor Tacrolimus after 48 hrs by microdilution checkboard technique relative to control", "design": "scale not given: the % may be the effect or the level left", "in_short": "(§1)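 Checkerboard microdilution in RPMI 1640 (pH 7.0, 2% dextrose, 0.165 M MOPS). Azole dilutions run along columns and FK506 along rows, at 4× final concentration. Final inoculum 2.5 × 10^3 CFU/ml from Sabouraud-subcultured cells. Incubated 35°C for 48 h; OD read at 492 nm. Background from microorganism-free plates subtracted. Growth % = well OD / drug-free well OD. Triplicate on different days, values averaged.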"}, "Candida albicans [2]": {"test_system": "Candida albicans", "experiment": "Antimicrobial activity against azole-susceptible Candida albicans isolate CA129 co-treated with calcineurin signaling inhibitor tacrolimus after 48 hrs by microdilution checkerboard technique", "conditions": "isolate CA129, 48 h", "in_short": "(§2)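 Checkerboard microdilution in MOPS-buffered RPMI 1640 (pH 7.0, 2% dextrose) with 2.5 × 10^3 CFU/ml for 48 h at 35°C. Final FK506 was 0.002–0.125 μg/ml. Azole finals were FLC 0.125–128 μg/ml, and ITR and VRC 0.008–8 μg/ml. MIC80 is an 80% OD492 decrease vs drug-free control. Interaction was scored by FICI (synergy ≤0.5, antagonism >4) and by ΔE from triplicates.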"}, "Candida albicans [3]": {"test_system": "Candida albicans", "experiment": "Antimicrobial activity against azole-resistant Candida albicans isolate CA10 assessed as log reduction in colony count at 10 ug/ml co-treated with calcineurin signaling inhibitor tacrolimus after 48 hrs by XTT assay", "in_short": "(§3)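 Same time-kill setup (10^5 CFU/ml start, azole ± 0.016 μg/ml FK506, 35°C). At each time point, aliquots were mixed 1:1 with XTT (0.5 g/liter in Ringer's lactate) plus 10 μM menadione final. Incubation was in the dark for up to 2 h at 35°C, then formazan was read at 492 nm. OD was converted to CFU via a standard curve (Y = 4.2610x + 4.2087). Triplicate.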"}, "Candida albicans [4]": {"test_system": "Candida albicans", "experiment": "Antimicrobial activity against azole-resistant Candida albicans isolate CA10 assessed as growth at 0.125 ug/ml after 48 hrs by microdilution checkerboard technique relative to control", "in_short": "(§4)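 Checkerboard microdilution in MOPS-buffered RPMI 1640 (pH 7.0, 2% dextrose). Final ranges: azole 0.125–128 μg/ml (FLC) or 0.008–8 μg/ml (ITR, VRC), tacrolimus 0.002–0.125 μg/ml; solvent 1% in single-drug wells. Inoculum 2.5 × 10^3 CFU/ml, 35°C, 48 h. Growth % = background-subtracted OD492 of each well / drug-free well. Triplicate on different days.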"}, "Candida albicans [5]": {"test_system": "Candida albicans", "experiment": "Antimicrobial activity against azole-resistant Candida albicans isolate CA10 assessed as growth at 0.5 ug/ml co-treated with 0.125 ug/ml calcineurin signaling inhibitor tacrolimus after 48 hrs by microdilution checkboard technique relative to control", "design": "scale not given: the % may be the effect or the level left", "in_short": "as §4"}, "Candida albicans [6]": {"test_system": "Candida albicans", "experiment": "Antimicrobial activity against azole-susceptible Candida albicans isolate CA8 after 48 hrs by broth microdilution method", "conditions": "isolate CA8, 48 h", "in_short": "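CLSI M27-A2 broth microdilution was run in RPMI 1640 (pH 7.0, 2% dextrose, 0.165 M MOPS). Inoculum was 2.5 × 10^3 CFU/ml, incubated 35°C for 48 h without shaking. Plates were read visually (0–5 scale) and at OD 492 nm. MIC80 = lowest concentration giving an 80% absorbance decrease vs drug-free control. Triplicate.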"}, "Candida albicans [7]": {"test_system": "Candida albicans", "experiment": "Antimicrobial activity against azole-resistant Candida albicans isolate CA10 assessed as growth at 32 ug/ml co-treated with 0.125 ug/ml calcineurin signaling inhibitor tacrolimus after 48 hrs by microdilution checkboard technique relative to control", "design": "scale not given: the % may be the effect or the level left", "in_short": "(§5)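 CA10 in RPMI 1640 with 2% dextrose and 0.165 M MOPS, pH 7.0. Checkerboard used twofold dilutions, with azole alone in row H and the drug-free growth control in well H1. Final inoculum was 2.5 × 10^3 CFU/ml, incubated 35°C for 48 h, with OD read at 492 nm. Growth % = background-subtracted well OD / drug-free well OD. Run in triplicate on different days.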"}, "Candida albicans [8]": {"test_system": "Candida albicans", "experiment": "Antimicrobial activity against azole-resistant Candida albicans isolate CA10 assessed as growth at 8 ug/ml after 48 hrs by microdilution checkerboard technique relative to control", "in_short": "as §5"}, "Candida albicans [9]": {"test_system": "Candida albicans", "experiment": "Antimicrobial activity against azole-resistant Candida albicans isolate CA10 assessed as growth at 0.125 ug/ml cotreated with 0.008 ug/ml calcineurin signaling inhibitor tacrolimus after 48 hrs by microdilution checkerboard technique relative to control", "design": "scale not given: the % may be the effect or the level left", "in_short": "as §4"}, "Candida albicans [10]": {"test_system": "Candida albicans", "experiment": "Antimicrobial activity against azole-resistant Candida albicans isolate CA10 assessed as growth at 1 ug/ml after 48 hrs by microdilution checkerboard technique relative to control", "in_short": "as §4"}, "Candida albicans [11]": {"test_system": "Candida albicans", "experiment": "Antimicrobial activity against azole-resistant Candida albicans isolate CA10 assessed as growth at 8 ug/ml cotreated with 0.125 ug/ml calcineurin signaling inhibitor Tacrolimus after 48 hrs by microdilution checkboard technique relative to control", "design": "scale not given: the % may be the effect or the level left", "in_short": "as §5"}, "Candida albicans [12]": {"test_system": "Candida albicans", "experiment": "Antimicrobial activity against azole-resistant Candida albicans isolate CA10 assessed as growth at 64 ug/ml cotreated with 0.004 ug/ml calcineurin signaling inhibitor Tacrolimus after 48 hrs by microdilution checkboard technique relative to control", "design": "scale not given: the % may be the effect or the level left", "in_short": "as §5"}, "Candida albicans [13]": {"test_system": "Candida albicans", "experiment": "Antimicrobial activity against azole-resistant Candida albicans isolate CA10 assessed as growth at 64 ug/ml co-treated with 0.008 ug/ml calcineurin signaling inhibitor tacrolimus after 48 hrs by microdilution checkboard technique relative to control", "design": "scale not given: the % may be the effect or the level left", "in_short": "as §5"}, "Candida albicans [14]": {"test_system": "Candida albicans", "experiment": "Antimicrobial activity against azole-resistant Candida albicans isolate CA10 assessed as growth at 0.5 ug/ml cotreated with 0.004 ug/ml calcineurin signaling inhibitor tacrolimus after 48 hrs by microdilution checkerboard technique relative to control", "design": "scale not given: the % may be the effect or the level left", "in_short": "as §4"}, "Candida albicans [15]": {"test_system": "Candida albicans", "experiment": "Antimicrobial activity against azole-resistant Candida albicans isolate CA10 assessed as growth at 0.125 ug/ml co-treated with 0.004 ug/ml calcineurin signaling inhibitor tacrolimus after 48 hrs by microdilution checkboard technique relative to control", "design": "scale not given: the % may be the effect or the level left", "in_short": "as §4"}, "Candida albicans [16]": {"test_system": "Candida albicans", "experiment": "Antimicrobial activity against azole-susceptible Candida albicans isolate CA14 assessed as lof reduction in colony count at 10 ug/ml cotreated with calcineurin signaling inhibitor Tacrolimus after 48 hrs by XTT assay", "in_short": "as §3"}, "Candida albicans [17]": {"test_system": "Candida albicans", "experiment": "Antimicrobial activity against azole-resistant Candida albicans isolate CA10 assessed as growth at 16 ug/ml after 48 hrs by microdilution checkerboard technique relative to control", "in_short": "as §4"}, "Candida albicans [18]": {"test_system": "Candida albicans", "experiment": "Antimicrobial activity against azole-resistant Candida albicans isolate CA10 assessed as growth at 0.25 ug/ml co-treated with 0.008 ug/ml calcineurin signaling inhibitor tacrolimus after 48 hrs by microdilution checkboard technique relative to control", "design": "scale not given: the % may be the effect or the level left", "in_short": "as §1"}, "Candida albicans [19]": {"test_system": "Candida albicans", "experiment": "Antimicrobial activity against azole-resistant Candida albicans isolate CA15 cotreated with calcineurin signaling inhibitor Tacrolimus after 48 hrs by microdilution checkerboard technique", "conditions": "isolate CA15, 48 h", "in_short": "as §2"}, "Candida albicans [20]": {"test_system": "Candida albicans", "experiment": "Antimicrobial activity against azole-resistant Candida albicans isolate CA10 assessed as growth at 0.125 ug/ml co-treated with 0.016 ug/ml calcineurin signaling inhibitor tacrolimus after 48 hrs by microdilution checkboard technique relative to control", "design": "scale not given: the % may be the effect or the level left", "in_short": "as §4"}, "Candida albicans [21]": {"test_system": "Candida albicans", "experiment": "Antimicrobial activity against azole-resistant Candida albicans isolate CA10 assessed as growth at 32 ug/ml co-treated with 0.008 ug/ml calcineurin signaling inhibitor tacrolimus after 48 hrs by microdilution checkboard technique relative to control", "design": "scale not given: the % may be the effect or the level left", "in_short": "as §5"}}, "data": [{"smiles": "OC(Cn1cncn1)(Cn1cncn1)c1ccc(F)cc1F", "note": "[FLUCONAZOLE]", "values": [{"measurement": "Activity", "setting": "Candida albicans [1]", "value": 61, "unit": "%"}, {"measurement": "MIC", "setting": "Candida albicans [2]", "value": 0.25, "unit": "µg/mL"}, {"measurement": "Activity", "setting": "Candida albicans [3]", "value": 2.37}, {"measurement": "Activity", "setting": "Candida albicans [4]", "value": 75, "unit": "%"}, {"measurement": "Activity", "setting": "Candida albicans [5]", "value": 6, "unit": "%"}, {"measurement": "MIC", "setting": "Candida albicans [6]", "value": 0.25, "unit": "µg/mL"}, {"measurement": "Activity", "setting": "Candida albicans [7]", "value": 0, "unit": "%"}, {"measurement": "Activity", "setting": "Candida albicans [8]", "value": 55, "unit": "%"}, {"measurement": "Activity", "setting": "Candida albicans [9]", "value": 60, "unit": "%"}, {"measurement": "Activity", "setting": "Candida albicans [10]", "value": 56, "unit": "%"}, {"measurement": "Activity", "setting": "Candida albicans [11]", "value": 2, "unit": "%"}, {"measurement": "Activity", "setting": "Candida albicans [12]", "value": 27, "unit": "%"}, {"measurement": "Activity", "setting": "Candida albicans [13]", "value": 21, "unit": "%"}, {"measurement": "Activity", "setting": "Candida albicans [14]", "value": 38, "unit": "%"}, {"measurement": "Activity", "setting": "Candida albicans [15]", "value": 67, "unit": "%"}, {"measurement": "Activity", "setting": "Candida albicans [16]", "value": 1.51}, {"measurement": "Activity", "setting": "Candida albicans [17]", "value": 50, "unit": "%"}, {"measurement": "Activity", "setting": "Candida albicans [18]", "value": 39, "unit": "%"}, {"measurement": "MIC", "setting": "Candida albicans [19]", "value": 0.5, "unit": "µg/mL"}, {"measurement": "Activity", "setting": "Candida albicans [20]", "value": 38, "unit": "%"}, {"measurement": "Activity", "setting": "Candida albicans [21]", "value": 25, "unit": "%"}]}]}
